From ChEMBL document CHEMBL4219242, “Furoxans (Oxadiazole-4 N-oxides) with Attenuated Reactivity are Neuroprotective, Cross the Blood Brain Barrier, and Improve Passive Avoidance Memory” (J Med Chem, 2018)
Activity calls are given as the source filed them.

Assays:
[1] = test system: PC-12; test: Neuroprotective activity against oxygen glucose deprivation-induced cell death in rat PC12 cells assessed as change in cell viability at 10 uM after 24 hrs by MTT assay relative to control; format: functional
In short: (§1)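 Undifferentiated PC12 cells (passage 12−14), 1 × 10^6 plated overnight in DMEM/F12 with 5% FBS and 5% horse serum. OGD: glucose-free HBSS under argon in an anaerobic chamber, 1.5 h at 37 °C. Reoxygenated in fresh growth medium with compound or DMSO vehicle for 24 h at 37 °C. Viability by MTT (0.5 mg/mL, 4 h), DMSO-solubilised, A540. % change vs vehicle control; mean ± SEM, n=3, triplicate experiments.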

[2] = test system: PC-12; test: Neuroprotective activity against oxygen glucose deprivation-induced cell death in rat PC12 cells assessed as change in cell viability at 25 uM after 24 hrs by MTT assay relative to control; format: functional; in short: as §1
[3] = test system: PC-12; test: Neuroprotective activity against oxygen glucose deprivation-induced cell death in rat PC12 cells assessed as change in cell viability at 1 uM after 24 hrs by MTT assay relative to control; format: functional; in short: as §1
[4] = Thiol reactivity of the compound in pH 7.4 PBS buffer at 250 uM after 2 to 12 hrs by HPLC-PDA analysis; format: physicochemical; conditions: pH 7.4, 250 µM
In short: (§2)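 Compound (250 μM) or N-ethylmaleimide control (250 μM) incubated with or without N-acetylcysteine (5 mM) in 50 mM PBS, pH 7.4, at 37 °C. Aliquots taken at 2 and 12 h were analysed by HPLC-PDA. Peak AUC at each analyte's λmax gave the remaining starting material.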

[5] = Drug uptake in C57BL/6 mouse brain at 20 mg/kg, ip or po measured after 1 to 12 hrs by LC-MS/MS analysis; format: ADME, organism-based; conditions: in vivo
In short: (§3)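 Male C57BL/6 mice (n = 4 per group) given the HCl salt at 20 mg/kg, either by oral gavage in sesame oil or ip in 0.9% NaCl with 1% DMSO. Sacrificed at 1, 2 or 12 h. Plasma (cardiac puncture, K2EDTA) and forebrain homogenate underwent solid-phase extraction with the d4 internal standard, then LC-MS/MS MRM quantitation against a spiked-brain calibration curve. Concentrations normalised to tissue weight; duplicate LC runs.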

[6] = Half life in C57BL/6 mouse plasma at 20 mg/kg, ip or po measured after 1 to 12 hrs by LC-MS/MS analysis; format: ADME, organism-based; in short: as §3
[7] = test system: PC-12; test: Neuroprotective activity against oxygen glucose deprivation-induced cell death in rat PC12 cells assessed as change in cell viability at 10 to 50 uM after 24 hrs cotreated with sGC inhibitor ODQ by MTT assay; format: functional, cell-based
In short: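 OGD-exposed PC12 cells (90 min glucose-free HBSS under argon, 37 °C) treated for 24 h with compound with or without the sGC inhibitor ODQ (10 μM). MTT viability read-out (0.5 mg/mL, 4 h, A540). Mean ± SEM (n = 3) of duplicate experiments; one-way ANOVA with Dunnett's test against vehicle.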

[8] = Drug uptake in cytosol of rat PC12 cells at 25 after 24 hrs under oxygen glucose deprivation condition by LC-MS/MS analysis; format: ADME, subcellular, PC-12
In short: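 After OGD (as in the neuroprotection assay), 1×10^6 PC12 cells were exposed to analyte at 25 μM for 24 h; a non-OGD plate served as control. Medium and cytosolic fractions (HEPES/NP-40 lysis buffer, 15 min at 0 °C, centrifuged) were diluted in 2% formic acid, spiked with the deuterated/nondeuterated partner as internal standard, and analysed by UPLC-MS/MS (MRM). AUCs were normalised to the internal standard.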

[9] = Ratio of drug uptake in C57BL/6 mouse brain to plasma at 20 mg/kg, ip measured after 1 to 12 hrs by LC-MS/MS analysis; format: ADME, organism-based; conditions: read-out: BPR
In short: (§4)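 Brain:plasma ratio taken from forebrain and plasma levels in C57BL/6 mice dosed at 20 mg/kg (ip in saline/1% DMSO or po in sesame oil), sampled at 1, 2 or 12 h. Samples extracted by SPE with the d4 internal standard and measured by LC-MS/MS MRM. Mean ± SEM; routes compared by unpaired t test.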

[10] = test system: Mus musculus; test: Effect on CREB phosphorylation in C57BL/6 mouse forebrain at 20 mg/kg, ip or po measured after 1 to 12 hrs by ELISA; format: organism-based; conditions: in vivo
[11] = Half life in C57BL/6 mouse brain at 20 mg/kg, ip or po measured after 1 to 12 hrs by LC-MS/MS analysis; format: ADME, organism-based; in short: as §3
[12] = test system: Mus musculus; test: Effect on Erk phosphorylation in hippocampal tissue of scopolamine-induced C57BL/6 mouse memory deficit model at 20 mg/kg, ip treated for 2 hrs prior to test followed by scopolamine challenge 30 mins prior to test by Western blot analysis; format: organism-based; conditions: in vivo
In short: (§5)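 C57BL/6 mice (N = 8 per cohort, blinded) received the HCl salt at 20 mg/kg ip (saline/1% DMSO) or vehicle 2 h before sacrifice, and scopolamine at 1 mg/kg ip or saline 30 min before sacrifice. Hippocampal lysates were run on 10−20% Tris-glycine gels and transferred to PVDF. Blots were probed with pCREB Ser133, CREB, p-ERK1/2 Thr202/Tyr204 and ERK1/2 antibodies, normalised to GAPDH and expressed as phospho:total.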

[13] = test system: Mus musculus; test: Effect on CREB phosphorylation in hippocampal tissue of scopolamine-induced C57BL/6 mouse memory deficit model at 20 mg/kg, ip treated for 2 hrs prior to test followed by scopolamine challenge 30 mins prior to test by Western blot analysis; format: organism-based; conditions: in vivo; in short: as §5
[14] = test system: Mus musculus; test: Reversal of scopolamine-induced memory impairment in C57BL/6 mouse assessed as latency time to enter dark compartment at 20 mg/kg, ip administered 60 to 120 mins prior to training followed by scopolamine challenge 30 mins prior to training measured after 24 hrs (reference value: 63.5 +/- 30 sec); format: functional
In short: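 Male C57BL/6 mice, habituated to confirm photophobia, were given the HCl salt (0.1–20 mg/kg ip in 0.9% NaCl/1% DMSO) 60 or 120 min before training, and scopolamine 1 mg/kg ip 30 min before training. Double-trial step-through training used a 0.5 mA, 3 s shock. Latency to enter the dark side was measured 24 h later (cut-off 300 s). n = 8–9; ANOVA with Dunnett's test.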

[15] = test system: PC-12; test: Neuroprotective activity against oxygen glucose deprivation-induced cell death in rat PC12 cells assessed as reduction in cell viability at 50 uM after 24 hrs by MTT assay; format: functional, cell-based
[16] = test system: PC-12; test: Cytotoxicity against rat PC12 cells assessed as reduction in cell viability at 50 uM after 24 hrs by MTT assay; format: cell-based; conditions: pc-12, 24 h
[17] = Stability of the compound in pH 7.4 PBS buffer at 250 uM after 2 to 12 hrs in presence of excess free thiols by HPLC-PDA analysis; format: physicochemical; conditions: pH 7.4, 250 µM; in short: as §2
[18] = Ratio of drug uptake in C57BL/6 mouse brain to plasma at 20 mg/kg, po measured after 1 to 12 hrs by LC-MS/MS analysis; format: ADME, organism-based; conditions: read-out: BPR; in short: as §4
[19] = test system: PC-12; test: Neuroprotective activity against oxygen glucose deprivation-induced cell death in rat PC12 cells assessed as change in cell viability after 24 hrs by resorufin-dye based assay; format: functional; conditions: PC-12, 24 h
In short: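 PC12 cells (undifferentiated, passage 12−14) given OGD for 90 min (glucose-free HBSS, argon, 37 °C), then normoxic growth medium with compound at 0.1, 1, 5, 10, 25 or 50 μM for 24 h. PrestoBlue (10%, 30 min) fluorescence at 560/590 nm. Viability as percent change against vehicle-control mean; control plates without OGD were included.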

[20] = Drug uptake in C57BL/6 mouse plasma at 20 mg/kg, ip or po measured after 1 to 12 hrs by LC-MS/MS analysis; format: ADME, organism-based; conditions: in vivo; in short: as §3

SMILES	Activity [1] [%]	Activity [2] [%]	Activity [3] [%]	other results
CC1CCN(Cc2no[n+]([O-])c2-c2ccc(C(F)(F)F)cc2)CC1	-16	-22	2	
CCN1C(=O)C=CC1=O [N-ETHYLMALEIMIDE]				Drug metabolism [4]: Metabolite_Detected
CC1CCN(Cc2no[n+]([O-])c2-c2ccc(F)cc2)CC1	46	41	-3	Drug uptake [5]: Active; half-life [6]: 110 min; Activity [7]: inactive; Drug uptake [8]: Active; Kp [9]: 0.68; Activity [10]: Non-Toxic; half-life [11]: 50 min; Activity [12]: Non-Toxic; Activity [13]: Non-Toxic; Time [14]: 237 s; Activity [15]: inactive; Activity [16]: Non-Toxic; Stability [17]: Stable; Kp [18]: 1.49; EC50 [19]: 1900 nM; Drug uptake [20]: Active
CC1CCN(Cc2no[n+]([O-])c2-c2ccccc2)CC1	6	-11	-21	
CC1CCN(Cc2c(-c3ccc(C(F)(F)F)cc3)no[n+]2[O-])CC1	10	0	-9	
Cc1ccc(-c2no[n+]([O-])c2CN2CCC(C)CC2)cc1	12	10	7	
CC1CCN(Cc2c(-c3ccccc3)no[n+]2[O-])CC1	19	16	9	
COc1ccc(-c2c(CN3CCC(C)CC3)no[n+]2[O-])cc1	12	5	11	
COc1ccc(-c2no[n+]([O-])c2CN2CCC(C)CC2)cc1	10	-1	14	
[2H]C1([2H])CC(C)CC([2H])([2H])N1Cc1no[n+]([O-])c1-c1ccc(F)cc1	20	7	8	Drug uptake [8]: Active
[2H]C1([2H])CC(C)CC([2H])([2H])N1Cc1c(-c2ccc(F)cc2)no[n+]1[O-]	6	-1	11	
CC1CCN(Cc2no[n+]([O-])c2-c2ccc(Br)cc2)CC1	77	96	25	
CC1CCN(Cc2no[n+]([O-])c2-c2ccc(OC(F)F)cc2)CC1	61	53	67	
CC1CCN(Cc2c(-c3ccc(F)cc3)no[n+]2[O-])CC1	11	5	11	
Cc1ccc(-c2c(CN3CCC(C)CC3)no[n+]2[O-])cc1	13	8	22	
CC1CCN(Cc2c(-c3ccc(Cl)cc3)no[n+]2[O-])CC1	7	25	35	
CC1CCN(Cc2c(-c3ccc(Br)cc3)no[n+]2[O-])CC1	-2	19	-7	
CC1CCN(Cc2no[n+]([O-])c2-c2ccc(Cl)cc2)CC1	19	4	-10	
CC1CCN(Cc2c(-c3ccc(OC(F)F)cc3)no[n+]2[O-])CC1	86	108	54	
